From ChEMBL document CHEMBL3244286, “Inactivation of trypsin-like proteases by sulfonylation. Variation of positively charged group and inhibitor length” (J Med Chem, 1978)

target: T1, Plasminogen (Homo sapiens, UniProt P00747); assay: Inhibition of 4.8 X 10^-7 M human plasmin using Z-Lys-nitrophenyl ester as substrate assessed as second-order rate inactivation constant incubated up to 1 hr at pH 7.4; details: not given
Outline: (§1)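 Enzyme and inhibitor incubated at room temperature in 0.1 M tris chloride, pH 7.4, with no more than 1% DMF from stocks. Aliquots were withdrawn and residual activity was assayed with Z-Lys-nitrophenyl ester. Protease concentration was set by methylumbelliferyl p-guanidinobenzoate titration. Decay was first order, k1 = 0.693/t1/2 (min), and the second-order constant is k1 divided by inhibitor concentration. Incubations with little loss of activity were stopped at 1 h.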

T1 sequence (P00747 97-580 limits assumed): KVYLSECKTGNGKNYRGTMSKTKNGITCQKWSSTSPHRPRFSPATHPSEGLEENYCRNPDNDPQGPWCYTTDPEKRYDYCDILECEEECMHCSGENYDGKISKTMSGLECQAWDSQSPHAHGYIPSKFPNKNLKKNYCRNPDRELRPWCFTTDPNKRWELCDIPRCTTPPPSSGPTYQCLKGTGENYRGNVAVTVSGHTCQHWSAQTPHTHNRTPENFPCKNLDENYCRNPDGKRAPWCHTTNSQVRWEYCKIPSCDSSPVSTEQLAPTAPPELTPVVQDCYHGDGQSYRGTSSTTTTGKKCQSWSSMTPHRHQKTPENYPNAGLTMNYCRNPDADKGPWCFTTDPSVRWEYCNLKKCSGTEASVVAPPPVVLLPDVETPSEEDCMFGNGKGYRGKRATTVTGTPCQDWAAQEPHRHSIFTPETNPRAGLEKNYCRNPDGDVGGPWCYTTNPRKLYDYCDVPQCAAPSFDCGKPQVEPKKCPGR
T1 sequence (P00747 581-810 limits assumed): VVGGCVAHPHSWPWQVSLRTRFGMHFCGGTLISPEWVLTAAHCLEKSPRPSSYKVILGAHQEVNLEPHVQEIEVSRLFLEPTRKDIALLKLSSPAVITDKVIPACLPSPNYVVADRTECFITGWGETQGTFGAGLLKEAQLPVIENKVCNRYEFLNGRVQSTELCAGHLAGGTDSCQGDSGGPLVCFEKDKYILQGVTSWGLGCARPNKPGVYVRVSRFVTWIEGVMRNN

Row | SMILES | Kinact
1 | C[S+](C)c1cccc(CS(=O)(=O)Oc2ccc([N+](=O)[O-])cc2)c1 | 0 M⁻¹ s⁻¹
2 | O=[N+]([O-])c1ccc(OS(=O)(=O)Cc2ccc(-[n+]3ccccc3)cc2)cc1 | 0 M⁻¹ s⁻¹
3 | C[S+](C)c1ccc(CS(=O)(=O)Oc2ccc([N+](=O)[O-])cc2)cc1 | 0 M⁻¹ s⁻¹
4 | O=[N+]([O-])c1ccc(OS(=O)(=O)Cc2cccc(-[n+]3ccccc3)c2)cc1 | 0 M⁻¹ s⁻¹
5 | N=C(N)SCc1ccc(CS(=O)(=O)Oc2cccc([N+](=O)[O-])c2)cc1 | 0 M⁻¹ s⁻¹

The next lines start with the values.

Row | Kinact | SMILES
6 | 0.117 M⁻¹ s⁻¹ | N=C(N)SCc1ccc(CS(=O)(=O)Oc2ccc([N+](=O)[O-])cc2)cc1
7 | 2.08 M⁻¹ s⁻¹ | N=C(N)SCc1ccc(S(=O)(=O)Oc2ccc([N+](=O)[O-])cc2)cc1
8 | 0.833 M⁻¹ s⁻¹ | C[N+](C)(C)Cc1ccc(S(=O)(=O)Oc2ccc([N+](=O)[O-])cc2)cc1
9 | 0 M⁻¹ s⁻¹ | CNC(=N)SCc1ccc(S(=O)(=O)Oc2ccc([N+](=O)[O-])cc2)cc1
10 | 0 M⁻¹ s⁻¹ | C[S+](C)Cc1ccc(S(=O)(=O)Oc2ccc([N+](=O)[O-])cc2)cc1
11 | 0 M⁻¹ s⁻¹ | O=[N+]([O-])c1ccc(OS(=O)(=O)c2ccc(C[n+]3ccccc3)cc2)cc1

target: not listed separately; assay: Competitive inhibition of 6.4 X 10^-7 M bovine trypsin using Z-Lys-nitrophenyl ester as substrate incubated up to 1 hr at pH 6; set-up: species or system Bos taurus; details: not given
Outline: (§2)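 Ki for competitive inhibition measured at pH 6 with Z-Lys-nitrophenyl ester as substrate. Enzyme concentrations were set by active-site titration with methylumbelliferyl p-guanidinobenzoate. Compounds were added from DMF stocks, with no more than 1% DMF in the reaction.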

Row | Ki | SMILES
12 | 390 µM | N=C(N)SCc1ccc(CS(=O)(=O)Oc2ccc([N+](=O)[O-])cc2)cc1

target: Prothrombin (Bos taurus, UniProt P00735); assay: Competitive inhibition of 16 X 10^-7 M bovine thrombin using Z-Lys-nitrophenyl ester as substrate incubated up to 1 hr at pH 6; details: not given
Outline: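 Ki for competitive inhibition was determined at pH 6 against Z-Lys-nitrophenyl ester hydrolysis, following previously published procedures. Active enzyme concentration was set by titration with methylumbelliferyl p-guanidinobenzoate. Inhibitors were added from DMF stock solutions, with DMF at no more than 1% of the reaction mixture.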

Row | Ki | SMILES
13 | 930 µM | N=C(N)SCc1ccc(CS(=O)(=O)Oc2ccc([N+](=O)[O-])cc2)cc1

target: Urokinase-type plasminogen activator (Homo sapiens) (UniProt P00749); assay: Inhibition of 51 X 10^-7 M human urokinase using Z-Lys-thiobenzyl ester as substrate assessed as second-order rate inactivation constant incubated up to 1 hr at pH 7.4; details: not given

Row | Kinact | SMILES
14 | 1.53 M⁻¹ s⁻¹ | N=C(N)SCc1ccc(S(=O)(=O)Oc2ccc([N+](=O)[O-])cc2)cc1

target: T1, Plasminogen; assay: Competitive inhibition of 4.8 X 10^-7 M human plasmin using Z-Lys-nitrophenyl ester as substrate incubated up to 1 hr at pH 6; details: not given; outline: as §2

Row | Ki | SMILES
15 | 1150 µM | N=C(N)SCc1ccc(CS(=O)(=O)Oc2ccc([N+](=O)[O-])cc2)cc1

target: Prothrombin (Bos taurus) (UniProt P00735); assay: Inhibition of 16 X 10^-7 M bovine thrombin using Z-Lys-nitrophenyl ester as substrate assessed as second-order rate inactivation constant incubated up to 1 hr at pH 7.4; details: not given; outline: as §1

Row | SMILES | Kinact
16 | C[S+](C)c1cccc(CS(=O)(=O)Oc2ccc([N+](=O)[O-])cc2)c1 | 0 M⁻¹ s⁻¹
17 | O=[N+]([O-])c1ccc(OS(=O)(=O)Cc2ccc(-[n+]3ccccc3)cc2)cc1 | 0 M⁻¹ s⁻¹
18 | C[S+](C)c1ccc(CS(=O)(=O)Oc2ccc([N+](=O)[O-])cc2)cc1 | 0 M⁻¹ s⁻¹
19 | O=[N+]([O-])c1ccc(OS(=O)(=O)Cc2cccc(-[n+]3ccccc3)c2)cc1 | 0 M⁻¹ s⁻¹
20 | N=C(N)SCc1ccc(CS(=O)(=O)Oc2cccc([N+](=O)[O-])c2)cc1 | 0 M⁻¹ s⁻¹

The remaining lines, values ahead:

Row | Kinact | SMILES
21 | 0 M⁻¹ s⁻¹ | N=C(N)SCc1ccc(CS(=O)(=O)Oc2ccc([N+](=O)[O-])cc2)cc1
22 | 9.67 M⁻¹ s⁻¹ | N=C(N)SCc1ccc(S(=O)(=O)Oc2ccc([N+](=O)[O-])cc2)cc1
23 | 2.45 M⁻¹ s⁻¹ | C[N+](C)(C)Cc1ccc(S(=O)(=O)Oc2ccc([N+](=O)[O-])cc2)cc1
24 | 0 M⁻¹ s⁻¹ | CNC(=N)SCc1ccc(S(=O)(=O)Oc2ccc([N+](=O)[O-])cc2)cc1
25 | 0 M⁻¹ s⁻¹ | C[S+](C)Cc1ccc(S(=O)(=O)Oc2ccc([N+](=O)[O-])cc2)cc1
26 | 0 M⁻¹ s⁻¹ | O=[N+]([O-])c1ccc(OS(=O)(=O)c2ccc(C[n+]3ccccc3)cc2)cc1

species on record: Bos taurus; assay: Inhibition of 6.4 X 10^-7 M bovine trypsin using Z-Lys-nitrophenyl ester as substrate assessed as second-order rate inactivation constant incubated up to 1 hr at pH 7.4; details: not given; outline: as §1

Row | SMILES | Kinact
27 | C[S+](C)c1cccc(CS(=O)(=O)Oc2ccc([N+](=O)[O-])cc2)c1 | 0 M⁻¹ s⁻¹
28 | O=[N+]([O-])c1ccc(OS(=O)(=O)Cc2ccc(-[n+]3ccccc3)cc2)cc1 | 0 M⁻¹ s⁻¹
29 | C[S+](C)c1ccc(CS(=O)(=O)Oc2ccc([N+](=O)[O-])cc2)cc1 | 0 M⁻¹ s⁻¹
30 | O=[N+]([O-])c1ccc(OS(=O)(=O)Cc2cccc(-[n+]3ccccc3)c2)cc1 | 0 M⁻¹ s⁻¹
31 | N=C(N)SCc1ccc(CS(=O)(=O)Oc2cccc([N+](=O)[O-])c2)cc1 | 7.17 M⁻¹ s⁻¹

Results, then the compound that gave them:

Row | Kinact | SMILES
32 | 25 M⁻¹ s⁻¹ | N=C(N)SCc1ccc(CS(=O)(=O)Oc2ccc([N+](=O)[O-])cc2)cc1
33 | 0 M⁻¹ s⁻¹ | CNC(=N)SCc1ccc(S(=O)(=O)Oc2ccc([N+](=O)[O-])cc2)cc1
34 | 0 M⁻¹ s⁻¹ | C[S+](C)Cc1ccc(S(=O)(=O)Oc2ccc([N+](=O)[O-])cc2)cc1
35 | 0 M⁻¹ s⁻¹ | O=[N+]([O-])c1ccc(OS(=O)(=O)c2ccc(C[n+]3ccccc3)cc2)cc1

target: Prothrombin (Bos taurus) (UniProt P00735); assay: Inhibition of 16 X 10^-7 M bovine thrombin using Z-Lys-nitrophenyl ester as substrate assessed as half time required for enzyme inactivation at 5X10'-5 M at pH 7.4; details: not given; outline: as §1

Row | T1/2 | SMILES
36 | 22 min | N=C(N)SCc1ccc(S(=O)(=O)Oc2ccc([N+](=O)[O-])cc2)cc1

target: T2, Plasma kallikrein (Homo sapiens, UniProt P03952); assay: Inhibition of 2 X 10^-7 M human plasma kallikrein using Z-Lys-nitrophenyl ester as substrate assessed as second-order rate inactivation constant incubated up to 1 hr at pH 7.4; details: not given; outline: as §1
T2 sequence (P03952 20-390 limits assumed): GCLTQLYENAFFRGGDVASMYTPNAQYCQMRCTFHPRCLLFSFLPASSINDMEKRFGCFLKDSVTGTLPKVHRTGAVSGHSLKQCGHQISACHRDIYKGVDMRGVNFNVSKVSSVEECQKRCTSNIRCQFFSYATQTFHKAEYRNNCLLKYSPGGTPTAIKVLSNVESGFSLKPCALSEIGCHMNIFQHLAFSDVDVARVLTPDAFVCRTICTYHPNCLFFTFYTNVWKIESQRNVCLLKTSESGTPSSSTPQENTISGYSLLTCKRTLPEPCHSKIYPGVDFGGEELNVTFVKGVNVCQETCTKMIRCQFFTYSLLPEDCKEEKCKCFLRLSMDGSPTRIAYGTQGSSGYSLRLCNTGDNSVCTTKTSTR
T2 sequence (P03952 391-638 limits assumed): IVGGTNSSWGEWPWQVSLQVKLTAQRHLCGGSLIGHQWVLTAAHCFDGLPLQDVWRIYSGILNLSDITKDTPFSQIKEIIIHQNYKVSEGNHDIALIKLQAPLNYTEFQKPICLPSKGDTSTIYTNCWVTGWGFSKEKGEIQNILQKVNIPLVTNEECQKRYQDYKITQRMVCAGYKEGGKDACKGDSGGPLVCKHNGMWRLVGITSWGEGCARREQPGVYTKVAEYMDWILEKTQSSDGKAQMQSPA

Row | SMILES | Kinact
37 | C[S+](C)c1cccc(CS(=O)(=O)Oc2ccc([N+](=O)[O-])cc2)c1 | 0 M⁻¹ s⁻¹
38 | O=[N+]([O-])c1ccc(OS(=O)(=O)Cc2ccc(-[n+]3ccccc3)cc2)cc1 | 0 M⁻¹ s⁻¹
39 | C[S+](C)c1ccc(CS(=O)(=O)Oc2ccc([N+](=O)[O-])cc2)cc1 | 0 M⁻¹ s⁻¹
40 | O=[N+]([O-])c1ccc(OS(=O)(=O)Cc2cccc(-[n+]3ccccc3)c2)cc1 | 0 M⁻¹ s⁻¹
41 | N=C(N)SCc1ccc(CS(=O)(=O)Oc2cccc([N+](=O)[O-])c2)cc1 | 0 M⁻¹ s⁻¹

The remaining lines, values ahead:

Row | Kinact | SMILES
42 | 0.183 M⁻¹ s⁻¹ | N=C(N)SCc1ccc(S(=O)(=O)Oc2ccc([N+](=O)[O-])cc2)cc1
43 | 0 M⁻¹ s⁻¹ | C[N+](C)(C)Cc1ccc(S(=O)(=O)Oc2ccc([N+](=O)[O-])cc2)cc1
44 | 0 M⁻¹ s⁻¹ | CNC(=N)SCc1ccc(S(=O)(=O)Oc2ccc([N+](=O)[O-])cc2)cc1
45 | 0 M⁻¹ s⁻¹ | C[S+](C)Cc1ccc(S(=O)(=O)Oc2ccc([N+](=O)[O-])cc2)cc1

target: T2, Plasma kallikrein; assay: Inhibition of 2 X 10^-7 M human plasma kallikrein using Z-Lys-nitrophenyl ester as substrate assessed as half time required for enzyme inactivation at 5X10'-6 M at pH 7.4; details: in the assay text read “5.4X10'-4 M” for “5X10'-6 M”; outline: as §1

Row | T1/2 | SMILES
46 | > 120 min | N=C(N)SCc1ccc(S(=O)(=O)Oc2ccc([N+](=O)[O-])cc2)cc1

target: Urokinase-type plasminogen activator (Homo sapiens) (UniProt P00749); assay: Inhibition of 2 X 10^-7 M human urokinase using Z-Lys-thiobenzyl ester as substrate assessed as second-order rate inactivation constant incubated up to 1 hr at pH 7.4; details: in the assay text read “51 X 10^-7 M” for “2 X 10^-7 M”
Outline: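 Purified urokinase incubated with inhibitor at room temperature in 0.1 M tris chloride, pH 7.4, with no more than 1% DMF. Residual activity in aliquots was read with Z-Lys-thiobenzyl ester. Enzyme was active-site titrated with methylumbelliferyl p-guanidinobenzoate. First-order k1 = 0.693/t1/2 (min), divided by inhibitor concentration to give the second-order rate. Incubations were not run past 1 h when loss was low.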

Row | Kinact | SMILES
47 | 10 M⁻¹ s⁻¹ | N=C(N)SCc1ccc(CS(=O)(=O)Oc2ccc([N+](=O)[O-])cc2)cc1
48 | 0 M⁻¹ s⁻¹ | O=[N+]([O-])c1ccc(OS(=O)(=O)Cc2cccc(-[n+]3ccccc3)c2)cc1

target: T2, Plasma kallikrein; assay: Competitive inhibition of 2 X 10^-7 M human plasma kallikrein using Z-Lys-nitrophenyl ester as substrate incubated up to 1 hr at pH 6; details: not given; outline: as §2

Row | Ki | SMILES
49 | 320 µM | N=C(N)SCc1ccc(CS(=O)(=O)Oc2ccc([N+](=O)[O-])cc2)cc1
